Laboratory results published in ChEMBL document CHEMBL1142316, “Synthesis and biological evaluation of bengacarboline derivatives” (Bioorg Med Chem Lett, 2008).
Activity calls are given as the source filed them. No cut-off for these calls is given here.

How the values were obtained:
[1] = Cytotoxicity against human Namalwa cells after 72 hrs; assay type: functional, cell-based; settings: NAMALVA
In short: (§1)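 Cells (ATCC) were exposed in log-phase growth for 72 h to compound across 10 µM to 10 nM in RPMI with 10% FCS, 4 mM glutamine, penicillin/streptomycin and fungizone, at 37 °C under 5% CO2. Viability was read as ATP from viable cells by luminescence kit. IC50 is the dose cutting ATP release by 50%.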

Mus musculus = experiment: Toxicity in P388 cells xenografted mouse at 10 to 20 mg/kg, ip for 4 days; assay type: organism-based; design: dose 10-20 mg/kg, route intraperitoneal; settings: in vivo, 96 h
In short: (§2)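 Compounds were given ip at 10 or 20 mg/kg per injection, once daily for 4 days. Antitumor activity and toxicity were both recorded.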

A549 [2] = experiment: Cell cycle arrest in human A549 cells by accumulation at S phase after 48 hrs by flow cytometry; assay type: functional, cell-based
In short: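 A549 cells were seeded at 1.3 × 10^4 cells/cm², then drug-treated. They were stained with propidium iodide and read by flow cytometry on the […] channel. G1, S and G2/M fractions were obtained by deconvolution.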

P388 [3] = experiment: Antitumor activity in mouse P388 leukemia model at 20 mg/kg, ip for 4 days; assay type: functional, organism-based; design: dose 20 mg/kg; in short: as §2
[4] = Displacement of Hoechst 33258 from DNA
[5] = Displacement of ethidium bromide from DNA
A549 [6] = experiment: Cytotoxicity against human A549 cells after 72 hrs; assay type: functional, cell-based; settings: A549, 72 h; in short: as §1
MCF7 = experiment: Cytotoxicity against human MCF7 cells after 72 hrs; assay type: functional, cell-based; settings: MCF7, 72 h; in short: as §1
V79 = experiment: Effect on DNA damage in Chinese hamster V79 cells at 10 uM after 1 hr by comet assay relative to control; assay type: functional, cell-based; settings: Cricetulus griseus
In short: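 Cells were treated for 1 h at 10 µM. Controls carried 1% DMSO, matching the drug samples. Strand breaks were scored by comet assay, with representative photomicrographs (10×) of each full slide.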

BXPC-3 = experiment: Cytotoxicity against human BxPC3 cells after 72 hrs; assay type: functional, cell-based; settings: BXPC-3, 72 h; in short: as §1
[7] = target: DNA topoisomerase 2-alpha (Homo sapiens, UniProt P11388); experiment: Inhibition of topoisomerase 2 mediated DNA relaxation
Chain of DNA topoisomerase 2-alpha (P11388 whole entry): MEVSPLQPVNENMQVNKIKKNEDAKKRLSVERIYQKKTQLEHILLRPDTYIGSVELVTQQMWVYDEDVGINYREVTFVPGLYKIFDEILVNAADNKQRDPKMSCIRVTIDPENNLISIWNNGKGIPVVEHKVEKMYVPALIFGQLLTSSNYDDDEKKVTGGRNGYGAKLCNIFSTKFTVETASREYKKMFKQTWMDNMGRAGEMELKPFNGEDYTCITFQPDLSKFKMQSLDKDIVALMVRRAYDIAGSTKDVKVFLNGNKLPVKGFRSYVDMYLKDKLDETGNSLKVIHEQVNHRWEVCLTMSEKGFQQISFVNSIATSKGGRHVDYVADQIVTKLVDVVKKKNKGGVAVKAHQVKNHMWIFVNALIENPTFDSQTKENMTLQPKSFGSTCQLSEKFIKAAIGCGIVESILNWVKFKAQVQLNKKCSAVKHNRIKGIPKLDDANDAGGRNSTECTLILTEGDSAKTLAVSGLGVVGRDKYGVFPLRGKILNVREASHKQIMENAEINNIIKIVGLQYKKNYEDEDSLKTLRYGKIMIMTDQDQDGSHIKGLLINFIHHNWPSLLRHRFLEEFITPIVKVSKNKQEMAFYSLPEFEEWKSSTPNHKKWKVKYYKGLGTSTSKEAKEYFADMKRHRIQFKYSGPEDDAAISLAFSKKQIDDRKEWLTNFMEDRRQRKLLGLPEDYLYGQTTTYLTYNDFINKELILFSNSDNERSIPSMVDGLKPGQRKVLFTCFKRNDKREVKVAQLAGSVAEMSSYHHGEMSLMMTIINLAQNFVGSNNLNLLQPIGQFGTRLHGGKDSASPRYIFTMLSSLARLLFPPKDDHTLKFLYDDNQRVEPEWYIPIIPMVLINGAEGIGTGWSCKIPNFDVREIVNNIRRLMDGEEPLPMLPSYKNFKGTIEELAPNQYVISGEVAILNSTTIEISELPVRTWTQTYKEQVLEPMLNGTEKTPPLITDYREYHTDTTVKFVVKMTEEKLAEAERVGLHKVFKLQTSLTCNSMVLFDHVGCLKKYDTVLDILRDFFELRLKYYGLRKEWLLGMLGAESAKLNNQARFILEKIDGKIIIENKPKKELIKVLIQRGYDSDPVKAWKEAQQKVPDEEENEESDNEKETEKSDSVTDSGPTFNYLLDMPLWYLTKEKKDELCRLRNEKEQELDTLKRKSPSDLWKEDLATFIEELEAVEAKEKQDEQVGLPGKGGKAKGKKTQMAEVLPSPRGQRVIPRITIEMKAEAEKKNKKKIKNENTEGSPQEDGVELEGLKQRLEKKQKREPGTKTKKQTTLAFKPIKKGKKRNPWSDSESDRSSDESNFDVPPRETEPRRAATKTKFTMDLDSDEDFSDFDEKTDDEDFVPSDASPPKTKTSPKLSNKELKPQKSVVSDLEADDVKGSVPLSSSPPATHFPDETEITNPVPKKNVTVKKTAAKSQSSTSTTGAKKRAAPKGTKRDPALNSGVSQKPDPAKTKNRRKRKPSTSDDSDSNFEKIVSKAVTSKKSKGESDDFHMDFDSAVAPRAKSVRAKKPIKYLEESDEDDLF

SK-OV-3 = experiment: Cytotoxicity against human SKOV3 cells after 72 hrs; assay type: functional, cell-based; settings: SK-OV-3, 72 h; in short: as §1
P388 [8] = experiment: Antitumor activity in mouse P388 cells xenografted mouse at 10 mg/kg, ip for 4 days; assay type: functional, organism-based; design: dose 10 mg/kg; in short: as §2
[9] = Inhibition of topoisomerase by kinetoplast DNA decatenation assay
DNA topoisomerase 1 = target: T1, DNA topoisomerase 1 (Homo sapiens, UniProt P11387); experiment: Inhibition of topoisomerase 1-mediated DNA relaxation
T1 sequence (P11387 whole entry): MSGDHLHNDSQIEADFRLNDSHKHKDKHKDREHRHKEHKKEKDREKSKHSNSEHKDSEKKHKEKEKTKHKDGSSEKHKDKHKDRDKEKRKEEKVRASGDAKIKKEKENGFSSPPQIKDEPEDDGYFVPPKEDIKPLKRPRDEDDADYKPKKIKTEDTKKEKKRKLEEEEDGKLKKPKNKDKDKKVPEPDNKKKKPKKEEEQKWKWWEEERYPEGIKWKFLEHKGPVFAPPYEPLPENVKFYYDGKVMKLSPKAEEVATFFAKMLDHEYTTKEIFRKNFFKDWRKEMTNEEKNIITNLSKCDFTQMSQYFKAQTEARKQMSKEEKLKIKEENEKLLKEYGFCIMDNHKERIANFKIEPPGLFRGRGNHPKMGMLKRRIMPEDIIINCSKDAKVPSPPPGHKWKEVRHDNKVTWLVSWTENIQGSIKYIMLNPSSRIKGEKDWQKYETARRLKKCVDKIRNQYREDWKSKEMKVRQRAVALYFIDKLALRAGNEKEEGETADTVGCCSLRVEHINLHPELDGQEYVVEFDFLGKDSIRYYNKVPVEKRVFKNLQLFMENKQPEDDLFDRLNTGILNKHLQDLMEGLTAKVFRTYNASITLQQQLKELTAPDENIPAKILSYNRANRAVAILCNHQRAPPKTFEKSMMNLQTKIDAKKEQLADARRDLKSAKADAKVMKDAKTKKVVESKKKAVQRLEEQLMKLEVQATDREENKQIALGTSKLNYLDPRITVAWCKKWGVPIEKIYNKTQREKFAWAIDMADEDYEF
In short: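 Supercoiled plasmid DNA (200 ng) was incubated 20 min at 37 °C with the minimum purified topoisomerase I needed for full relaxation, with or without drug at 1, 3.2, 10 or 100 µM. The reaction was stopped with SDS–proteinase K, and products were resolved by agarose gel electrophoresis.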

LoVo = experiment: Cytotoxicity against human LoVo cells after 72 hrs; assay type: functional, cell-based; in short: as §1
HL-60 = experiment: Cytotoxicity against human HL60 cells; assay type: functional, cell-based
[10] = Cytotoxicity against human HL60/MX2 cells; assay type: functional, cell-based
CEM/C2 = experiment: Cytotoxicity against human topoisomerase 1 mutant CEM/C2 cells; assay type: functional, cell-based; in short: as §1
CCRF-CEM = experiment: Cytotoxicity against human CEM cells; assay type: functional, cell-based; in short: as §1
[11] = Inhibition of topoisomerase by kinetoplast DNA decatenation assay at 100 uM

SMILES: NCCc1c(C(c2[nH]c3cc(Br)ccc3c2CCNC(=O)C(F)(F)F)c2cn(S(=O)(=O)c3ccccc3)c3ccccc23)[nH]c2cc(Br)ccc12 (stereo not given)
- IC50 [1]: 3.5 µM
- Activity (Mus musculus): Non-toxic
- Activity (A549 [2]): Dose-dependent effect
- Activity (P388 [3]): Non-toxic
- Activity [4]: inactive
- Activity [5]: inactive
- IC50 (A549 [6]): 5 µM
- IC50 (MCF7): 4.9 µM
- Activity (V79): Active
- IC50 (BXPC-3): 3.6 µM
- IC50 [7]: 19 µM
- IC50 (SK-OV-3): 6.5 µM
- Activity (P388 [8]): Non-toxic
- IC50 [9]: 20 µM
- IC50 (DNA topoisomerase 1): 9 µM
- IC50 (LoVo): 4.5 µM

SMILES: NCCc1c(C(c2[nH]c3cc(Br)ccc3c2CCNC(=O)C(F)(F)F)c2c[nH]c3ccccc23)[nH]c2cc(Br)ccc12 (stereo not given)
- IC50 (HL-60): 8.8 µM
- IC50 [1]: 5.4 µM
- Activity (Mus musculus): Non-toxic
- Activity (A549 [2]): Dose-dependent effect
- Activity (P388 [3]): Non-toxic
- Activity [4]: inactive
- IC50 [10]: 10 µM
- Activity [5]: inactive
- IC50 (CEM/C2): 5.6 µM
- IC50 (CCRF-CEM): 5.5 µM
- IC50 (A549 [6]): 4.6 µM
- IC50 (MCF7): 4.2 µM
- Activity (V79): Active
- IC50 (BXPC-3): 5.1 µM
- IC50 [7]: 13 µM
- IC50 (SK-OV-3): 6.5 µM
- Activity (P388 [8]): Non-toxic
- IC50 [9]: 20 µM
- IC50 (DNA topoisomerase 1): 8 µM
- IC50 (LoVo): 5 µM

SMILES: NCCc1c(C2(c3c[nH]c4ccccc34)NCCc3c2[nH]c2ccccc32)[nH]c2ccccc12 (stereo not given) [BENGACARBOLINE]
- IC50 [1]: > 10 µM
- Activity (A549 [2]): Active
- IC50 (A549 [6]): 7.1 µM
- IC50 (MCF7): 8.6 µM
- IC50 (BXPC-3): 10 µM
- IC50 [7]: > 100 µM
- Activity [11]: inactive
- IC50 (SK-OV-3): > 10 µM
- IC50 (LoVo): 9.9 µM
